The text below walks through data of ChEMBL document CHEMBL4011624, “The 1,2,4-Triazolo[4,3-a]pyrazin-3-one as a Versatile Scaffold for the Design of Potent Adenosine Human Receptor Antagonists. Structural Investigations to Target the A2A Receptor Subtype” (J Med Chem, 2017).

pIC50, pKi: −log10 of the molar value. Calls of active or inactive are those of the source. The calls are words filed in the database; no cut-off is given here.

Usually pKi stands for the Ki on a negative log10 scale, so that one unit is a factor of ten. A higher pKi goes with a small Ki. The term pIC50 denotes the negative decadic logarithm of the IC50, by convention in mol/L.

One data set addresses T1, Adenosine receptor A1 (Homo sapiens, UniProt P30542).
T1 sequence (P30542 whole entry): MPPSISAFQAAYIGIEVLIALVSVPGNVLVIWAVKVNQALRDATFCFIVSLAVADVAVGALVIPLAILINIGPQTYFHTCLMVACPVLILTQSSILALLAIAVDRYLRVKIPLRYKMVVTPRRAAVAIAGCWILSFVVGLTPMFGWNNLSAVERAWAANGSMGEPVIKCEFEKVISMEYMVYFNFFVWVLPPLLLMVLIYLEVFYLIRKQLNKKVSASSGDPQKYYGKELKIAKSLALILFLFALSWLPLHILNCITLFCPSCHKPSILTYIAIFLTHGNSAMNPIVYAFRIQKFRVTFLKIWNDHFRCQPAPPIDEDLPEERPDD
In words: Displacement of [3H]CCPA from human adenosine receptor A1 expressed in CHO cell membranes after 3 hrs by microbeta scintillation counting method.

Data set [1] has as its target T2, Adenosine receptor A2a (Homo sapiens, UniProt P29274). In words: Displacement of [3H]NECA from human adenosine receptor A2A expressed in CHO cell membranes after 3 hrs by microbeta scintillation counting method. For orientation: Loss of bound radioactivity is the signal in a displacement assay; it reports binding, not function.
The target of another data set is T3, Adenosine receptor A3 (Homo sapiens, UniProt P0DMS8).
T3 sequence (P0DMS8 whole entry): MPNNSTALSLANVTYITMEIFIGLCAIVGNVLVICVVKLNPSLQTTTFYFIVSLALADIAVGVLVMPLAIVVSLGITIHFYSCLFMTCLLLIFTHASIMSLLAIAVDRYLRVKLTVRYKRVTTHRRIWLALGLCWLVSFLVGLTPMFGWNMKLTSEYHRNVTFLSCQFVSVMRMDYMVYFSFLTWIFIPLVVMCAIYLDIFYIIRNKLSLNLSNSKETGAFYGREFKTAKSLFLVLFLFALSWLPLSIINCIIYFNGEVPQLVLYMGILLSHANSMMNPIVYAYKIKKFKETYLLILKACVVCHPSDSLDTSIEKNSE
In words: Displacement of [3H]HEMADO from human adenosine receptor A3 expressed in CHO cell membranes after 3 hrs by microbeta scintillation counting method.

Another data set deals with T4, Adenosine receptor A2b (Homo sapiens, UniProt P29275).
T4 sequence (P29275 whole entry): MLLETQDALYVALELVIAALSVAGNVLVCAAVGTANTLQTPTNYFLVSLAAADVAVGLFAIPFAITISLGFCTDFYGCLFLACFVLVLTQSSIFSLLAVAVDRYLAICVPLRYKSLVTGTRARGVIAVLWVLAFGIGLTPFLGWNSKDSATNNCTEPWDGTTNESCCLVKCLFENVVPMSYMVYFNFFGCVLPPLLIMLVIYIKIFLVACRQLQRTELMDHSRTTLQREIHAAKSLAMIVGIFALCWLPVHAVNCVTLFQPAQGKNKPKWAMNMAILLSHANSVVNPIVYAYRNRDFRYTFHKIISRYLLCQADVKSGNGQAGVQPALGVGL
Briefly: Antagonist activity at human adenosine receptor A2B expressed in CHO cell membranes assessed as inhibition of NECA-induced increase of cAMP accumulation preincubated for 10 mins followed by NECA addition measured after 10 mins by GloSensor cAMP assay. It counts as functional, cell-based. A digest of the protocol: (§1)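 Receptors stably transfected in CHO cells. Antagonism read as inhibition of the NECA-stimulated rise in cAMP levels. IC50 values were derived from dose-response curves.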

The target in data set [2] is T2, Adenosine receptor A2a. Briefly: Antagonist activity at human adenosine receptor A2A expressed in CHO cell membranes assessed as inhibition of NECA-induced increase of cAMP accumulation preincubated for 10 mins followed by NECA addition measured after 10 mins by GloSensor cAMP assay. It counts as functional, cell-based. Summed up: as §1
Data set [3] relates to SH-SY5Y. In words: Neuroprotective activity against MPP+-induced toxicity in human SH-SY5Y cells assessed as increase in cell viability at 15 nM pretreated for 1 hr followed by MPP+ addition measured after 24 hrs by Celltiter-Glo luminescent assay. Type of data set: functional, cell-based. A digest of the protocol: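 SH-SY5Y human neuroblastoma cells were exposed to MPP+ at 1.5 mM for 24 h, with test agent present, and cell viability was then measured. The MPP+ level was chosen from a pilot range of 50 μM to 3 mM over 24 h.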

Data set [4] has as its system SH-SY5Y. Briefly: Cytotoxicity against human SH-SY5Y cells assessed as increase in cell viability at 0.5 to 30 nM after 24 hrs by Celltiter-Glo luminescent assay. It counts as cell-based. Particulars: 0.03 µM. Background: Cellular ATP, detected with luciferase, serves as a proxy for viable cell number.
The test system of data set [5] is SH-SY5Y. In words: Neuroprotective activity against MPP+-induced toxicity in human SH-SY5Y cells assessed as increase in cell viability at 15 nM pretreated for 1 hr followed by MPP+ addition measured after 24 hrs in the presence of human adenosine receptor A2A agonist CGS21680 by Celltiter-Glo luminescent assay. It counts as functional, cell-based. Summed up: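 SH-SY5Y cells were given MPP+ (1.5 mM, 24 h) plus test agent at 15 nM, together with the A2A agonist CGS21680 at 10 to 100 nM, and cell viability was then measured.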

T2 sequence (P29274 whole entry): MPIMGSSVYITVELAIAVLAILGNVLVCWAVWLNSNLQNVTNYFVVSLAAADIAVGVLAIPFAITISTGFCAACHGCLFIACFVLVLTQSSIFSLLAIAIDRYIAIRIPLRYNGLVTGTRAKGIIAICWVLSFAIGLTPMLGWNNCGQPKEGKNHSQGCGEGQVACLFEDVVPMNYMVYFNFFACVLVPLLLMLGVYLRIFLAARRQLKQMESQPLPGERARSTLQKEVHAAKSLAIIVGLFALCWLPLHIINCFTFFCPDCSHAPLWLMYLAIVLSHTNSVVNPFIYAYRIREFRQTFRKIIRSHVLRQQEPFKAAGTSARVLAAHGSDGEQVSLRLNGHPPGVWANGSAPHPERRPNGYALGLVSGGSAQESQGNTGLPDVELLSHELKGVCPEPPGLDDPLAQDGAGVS

In the case of `COc1ccc(-c2cn3c(=O)n(-c4ccccc4)nc3c(N)n2)cc1`, the negative logarithm of the Ki (pKi) was below 4.52 at Adenosine receptor A1, 8.14 at Adenosine receptor A2a [1] and below 4.52 at Adenosine receptor A3. Also, the negative-log IC50 (pIC50) on Adenosine receptor A2b was below 4.52; at Adenosine receptor A2a [2] it was 6.74. For the same compound, the result with SH-SY5Y [3] was Active. Also, in the data set on SH-SY5Y [4], the Activity result is recorded as “Non-Toxic”. Moreover, the outcome with SH-SY5Y [5] was inactive.
